What was measured:
PC-9 = assay: Antiproliferative activity against human PC9 cells after 5 days by SRB assay; format: functional, cell-based; conditions: PC-9, 120 h
Summary of the method: (§1)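 Grown in α-MEM + 5% FBS at 37 °C, 5% CO2. Seeding per well: 3000 (H661), 1000 (PC9), 400 (H460, H1299), attached overnight. Cells were dosed with a 3-fold serial dilution from DMSO stocks for 5 days. Then cold TCA fixation, 0.4% SRB staining, solubilisation in 10 mM Tris pH 10.5, absorbance at 490 nm. IC50 was derived from the curves.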

SW780 = assay: Antiproliferative activity against human FGFR3-amplified SW780 cells after 5 days by SRB assay; conditions: SW780, 120 h
NCI-H1299 = assay: Antiproliferative activity against human NCI-H1299 cells after 5 days by SRB assay; format: functional, cell-based; conditions: NCI-H1299, 120 h; summary of the method: as §1
NCI-H520 = assay: Antiproliferative activity against human FGFR1-amplified NCI-H520 cells after 7 days by SRB assay; conditions: NCI-H520, 168 h
NCI-H460 = assay: Antiproliferative activity against human NCI-H460 cells after 5 days by SRB assay; format: functional, cell-based; conditions: NCI-H460, 120 h; summary of the method: as §1
[1] = Antiproliferative activity against human FGFR2-amplified SUM52 cells after 5 days by SRB assay; conditions: SUM52, 120 h
NCI-H661 = assay: Antiproliferative activity against human NCI-H661 cells after 5 days by SRB assay; format: functional, cell-based; conditions: NCI-H661, 120 h; summary of the method: as §1
L02 = assay: Cytotoxicity against human HL7702 cells assessed as cell viability after 72 hrs by CCK-8 assay; format: cell-based; conditions: L02, 72 h
Summary of the method: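 Log-phase HL7702 cells were plated at ~3000 cells/well and treated 24 h later with compound or vehicle for 72 h. CCK-8 was added for 3 h and OD450 minus OD650 measured. Viability = (As−Ac)/(Ab−Ac)×100, with Ac a cell-free blank and Ab the vehicle control.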

[2] = target: Fibroblast growth factor receptor 3 (Homo sapiens, UniProt P22607); assay: Inhibition of human recombinant His-tagged FGFR3 cytoplasmic domain (399 to 806 residues) expressed in baculovirus using Tyr-4 peptide after 1 hr by FRET-based Z'-Lyte assay
Chain of Fibroblast growth factor receptor 3 (P22607 whole entry, the tested form may be a part): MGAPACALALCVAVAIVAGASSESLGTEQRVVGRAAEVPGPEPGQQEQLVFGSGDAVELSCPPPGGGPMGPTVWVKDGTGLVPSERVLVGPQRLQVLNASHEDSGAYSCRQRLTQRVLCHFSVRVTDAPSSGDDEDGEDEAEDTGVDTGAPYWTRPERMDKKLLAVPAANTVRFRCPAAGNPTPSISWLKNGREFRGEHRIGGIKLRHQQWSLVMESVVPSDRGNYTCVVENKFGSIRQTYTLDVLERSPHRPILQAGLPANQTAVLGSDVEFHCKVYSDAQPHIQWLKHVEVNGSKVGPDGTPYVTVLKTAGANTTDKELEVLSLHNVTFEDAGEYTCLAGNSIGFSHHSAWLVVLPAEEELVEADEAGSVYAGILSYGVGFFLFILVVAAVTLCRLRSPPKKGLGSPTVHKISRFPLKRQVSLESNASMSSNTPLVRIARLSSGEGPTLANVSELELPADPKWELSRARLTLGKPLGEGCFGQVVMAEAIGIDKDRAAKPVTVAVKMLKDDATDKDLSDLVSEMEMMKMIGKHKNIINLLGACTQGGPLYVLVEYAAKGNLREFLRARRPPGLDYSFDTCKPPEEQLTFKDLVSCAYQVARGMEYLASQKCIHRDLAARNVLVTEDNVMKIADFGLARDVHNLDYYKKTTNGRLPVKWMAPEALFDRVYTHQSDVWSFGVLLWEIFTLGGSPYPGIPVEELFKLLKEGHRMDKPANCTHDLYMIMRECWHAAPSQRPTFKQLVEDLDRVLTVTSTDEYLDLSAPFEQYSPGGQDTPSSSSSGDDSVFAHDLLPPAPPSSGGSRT

[3] = target: Fibroblast growth factor receptor 4 (Homo sapiens, UniProt P22455); assay: Inhibition of human recombinant His-tagged FGFR4 cytoplasmic domain ([…] residues) expressed in baculovirus using Tyr-4 peptide after 1 hr by FRET-based Z'-Lyte assay
Chain of Fibroblast growth factor receptor 4 (P22455 whole entry, the tested form may be a part): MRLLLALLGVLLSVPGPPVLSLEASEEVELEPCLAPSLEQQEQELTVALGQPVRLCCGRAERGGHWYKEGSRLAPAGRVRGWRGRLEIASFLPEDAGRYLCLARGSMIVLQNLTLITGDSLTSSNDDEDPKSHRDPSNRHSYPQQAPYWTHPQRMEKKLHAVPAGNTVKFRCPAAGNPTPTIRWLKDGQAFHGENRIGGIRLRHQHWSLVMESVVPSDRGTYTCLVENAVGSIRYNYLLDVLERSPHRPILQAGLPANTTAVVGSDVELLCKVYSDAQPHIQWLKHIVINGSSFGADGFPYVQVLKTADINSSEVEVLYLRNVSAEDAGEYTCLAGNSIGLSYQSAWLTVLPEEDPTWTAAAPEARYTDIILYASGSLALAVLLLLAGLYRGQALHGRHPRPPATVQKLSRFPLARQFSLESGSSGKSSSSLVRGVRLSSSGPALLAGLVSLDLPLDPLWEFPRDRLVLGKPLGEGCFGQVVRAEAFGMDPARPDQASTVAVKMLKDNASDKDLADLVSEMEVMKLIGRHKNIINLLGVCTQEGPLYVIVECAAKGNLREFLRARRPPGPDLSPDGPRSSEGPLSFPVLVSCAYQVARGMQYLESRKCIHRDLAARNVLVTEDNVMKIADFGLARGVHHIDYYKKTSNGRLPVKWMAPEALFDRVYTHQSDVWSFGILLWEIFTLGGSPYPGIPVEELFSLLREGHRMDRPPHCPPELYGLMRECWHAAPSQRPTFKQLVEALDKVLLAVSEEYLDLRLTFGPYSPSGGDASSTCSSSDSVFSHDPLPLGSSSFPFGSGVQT

| SMILES | IC50 (SW780) [nM] | IC50 (NCI-H520) [nM] | IC50 [1] [nM] | further results |
| --- | --- | --- | --- | --- |
| COc1cc(OC)c(Cl)c(N2Cc3cnc(Nc4ccccc4)nc3N(C3CCN(C(=O)/C=C/CN(C)C)CC3)C2=O)c1Cl | 9.73 | 4.14 | 0.65 | IC50 (PC-9): 1260 nM; IC50 (NCI-H1299): 2480 nM; IC50 (NCI-H460): 1400 nM; IC50 (NCI-H661): 2750 nM; IC50 (L02): 1890 nM |
| COc1cc(OC)c(Cl)c(N2Cc3cnc(NC4CCOC4)nc3N(C3CCN(C(=O)/C=C/CN(C)C)CC3)C2=O)c1Cl (stereo not drawn) | 32 | 70 | 4 | – |
| COc1cc(OC)c(Cl)c(N2Cc3cnc(NC(C)C)nc3N(C3CCN(C(=O)/C=C/CN(C)C)CC3)C2=O)c1Cl | 12.3 | 4.91 | 0.65 | – |
| C=CC(=O)Nc1cccc(CN2C(=O)N(c3c(Cl)c(OC)cc(OC)c3Cl)Cc3cnc(NCCCCN(CC)CC)nc32)c1 | 277 | 121 | 2.9 | – |
| CNc1ncc2c(n1)N(C1CCN(C(=O)/C=C/CN(C)C)CC1)C(=O)N(c1c(Cl)c(OC)cc(OC)c1Cl)C2 | 5.2 | 56.2 | 2 | – |
| CCN(CC)CCCCNc1ncc2cc(-c3cc(OC)cc(OC)c3)c(NC(=O)NC(C)(C)C)nc2n1 [PD-173074] | 84.3 | – | 12.3 | – |
| COc1cc(OC)c(Cl)c(N2Cc3cnc(N(C)C)nc3N(C3CCN(C(=O)/C=C/CN(C)C)CC3)C2=O)c1Cl | 570 | 2420 | 224 | IC50 [2]: > 1000 nM; IC50 [3]: > 1000 nM |
| COc1ccc(Nc2ncc3c(n2)N(C2CCN(C(=O)/C=C/CN(C)C)CC2)C(=O)N(c2c(Cl)c(OC)cc(OC)c2Cl)C3)cc1 | 0.3 | 3 | 0.8 | – |
| COc1cc(OC)c(Cl)c(N2Cc3cnc(NC4CCCCC4)nc3N(C3CCN(C(=O)/C=C/CN(C)C)CC3)C2=O)c1Cl | 14.5 | 13.6 | 0.84 | – |
| COc1cc(OC)c(Cl)c(N2Cc3cnc(Nc4cccc(F)c4)nc3N(C3CCN(C(=O)/C=C/CN(C)C)CC3)C2=O)c1Cl | 9 | 6.5 | 1.1 | – |
| COc1cccc(Nc2ncc3c(n2)N(C2CCN(C(=O)/C=C/CN(C)C)CC2)C(=O)N(c2c(Cl)c(OC)cc(OC)c2Cl)C3)c1 | 5.4 | 19.3 | 1 | – |
| COc1cc(OC)c(Cl)c(N2Cc3cnc(NC4CCOCC4)nc3N(C3CCN(C(=O)/C=C/CN(C)C)CC3)C2=O)c1Cl | 3.34 | 7.82 | 0.57 | – |
| COc1cc(OC)c(Cl)c(N2Cc3cnc(Nc4cccc(C)c4)nc3N(C3CCN(C(=O)/C=C/CN(C)C)CC3)C2=O)c1Cl | 15.1 | 5.3 | 1.1 | – |
| COc1ccccc1Nc1ncc2c(n1)N(C1CCN(C(=O)/C=C/CN(C)C)CC1)C(=O)N(c1c(Cl)c(OC)cc(OC)c1Cl)C2 | 27.5 | 39.8 | 3.3 | – |
